Molecular target: Alpha-1-acid glycoprotein 1 (Homo sapiens, UniProt P02763)
Experiment: Ability to inhibit the binding of E-selectin to human recombinant AGP (alpha-1 acid glycoprotein) in a E-selectin assay
Summary of the method: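 ELISA read-out. Soluble E-selectin binding to human recombinant AGP bearing five sLex per molecule. Compounds screened at 5 mM, with percent inhibition recorded.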

Alpha-1-acid glycoprotein 1, sequence (P02763 whole entry): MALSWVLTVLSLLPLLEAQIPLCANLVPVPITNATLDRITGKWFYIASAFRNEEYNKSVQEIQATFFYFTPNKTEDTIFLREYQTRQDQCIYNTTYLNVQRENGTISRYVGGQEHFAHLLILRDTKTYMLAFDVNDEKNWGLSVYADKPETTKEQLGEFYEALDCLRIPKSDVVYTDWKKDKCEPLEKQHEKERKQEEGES

For `C[C@@H](NC(=O)c1ccccc1C(=O)NCC1OC(CC(=O)N[C@@H](CCC(=O)O)C(=O)O)C(O)C(O)C1O)c1ccccc1` (stereo not given in full), the IC50 was 5 mM.

With `Cc1ccc(COc2ccsc2C(=O)NCC2OC(CC(=O)N[C@@H](CCC(=O)O)C(=O)O)C(O)C(O)C2O)cc1` (stereo not given in full) the Inhibition was 42%.

With `CC(=O)N[C@H]1[C@H]([C@H](O)[C@H](O)CO)O[C@@](O[C@H]2[C@@H](O)[C@@H](CO)O[C@@H](O[C@@H]([C@H](O[C@@H]3O[C@@H](C)[C@@H](O)[C@@H](O)[C@@H]3O)[C@H](C=O)NC(C)=O)[C@H](O)CO)[C@@H]2O)(C(=O)O)C[C@@H]1O` [SIALYL LEWIS X] the IC50 was 8 mM.

With `O=C(O)CC[C@H](NC(=O)CC1OC(CNC(=O)CC(=O)Nc2ccc(Cl)cc2Cl)C(O)C(O)C1O)C(=O)O` (stereo not given in full) the Inhibition was 45%.

`CC(C)(C)c1ccc(COc2ccsc2C(=O)NCC2OC(CC(=O)N[C@@H](CCC(=O)O)C(=O)O)C(O)C(O)C2O)cc1` (stereo not given in full) gave an Inhibition of 43%.

From ChEMBL document CHEMBL1135910, “Beta-C-mannosides as selectin inhibitors” (J Med Chem, 2002)
